# SENP7 block: SENP7 protease inhibitors, primary screen, biochemical, luminescence, uHTS. Sentrin-specific protease 7 (Homo sapiens), Q9BQF6. recombinant SENP7, Z-RLRGG-aminoluciferin luminescence, 40 min. inhibition, % at 5 µM. 330,000 tested, 1.5% active. AID 434973, 2010;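 active means inhibition above about 50% at the single test dose, limit read from the data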;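 further: plate controls were DMSO with enzyme for no effect and no enzyme buffer wells for full effect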
# Target sequence (Q9BQF6 706-1050 limits assumed): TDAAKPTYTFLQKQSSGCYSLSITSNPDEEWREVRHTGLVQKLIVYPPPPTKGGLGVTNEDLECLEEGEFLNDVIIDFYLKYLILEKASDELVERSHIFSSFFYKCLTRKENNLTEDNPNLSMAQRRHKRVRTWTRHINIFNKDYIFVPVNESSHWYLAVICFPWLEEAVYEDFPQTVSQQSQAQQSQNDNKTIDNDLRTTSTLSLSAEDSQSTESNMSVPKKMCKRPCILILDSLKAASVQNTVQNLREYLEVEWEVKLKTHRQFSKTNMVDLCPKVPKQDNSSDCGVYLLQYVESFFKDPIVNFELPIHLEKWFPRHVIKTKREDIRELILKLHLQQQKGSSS
# SENP8 block-1: human SENP8 protease inhibitors, primary screen, biochemical, fluorescence, Nedd8 protein substrate, uHTS; 360,000 tested, 0.64% active; inhibition, % at 20 µM; recombinant SENP8; Sentrin-specific protease 8 (Homo sapiens), Q96LD8; in the data active means inhibition mostly above about 40%, no sharp cut-off; inactive means mostly below about 27%
# Target sequence (Q96LD8 whole entry, looked up): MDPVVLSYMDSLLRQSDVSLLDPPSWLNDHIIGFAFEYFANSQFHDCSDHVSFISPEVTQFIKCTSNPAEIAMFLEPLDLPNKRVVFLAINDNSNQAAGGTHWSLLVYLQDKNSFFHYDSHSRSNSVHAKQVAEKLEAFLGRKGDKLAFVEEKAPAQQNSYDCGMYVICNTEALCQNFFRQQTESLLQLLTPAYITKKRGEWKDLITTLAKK
# SENP1 inh: human SENP1 catalytic domain inhibitors, primary screen, biochemical, FRET, uHTS; Sentrin-specific protease 1 (Homo sapiens), Q9P0U3; recombinant SENP1 catalytic domain, CyPet-SUMO1-YPet FRET cleavage; inhibition, % at 10 µM; 360,000 tested, 0.21% active;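 active means inhibition at least 30% at 10 µM, raw YFP signal under a set limit, fluorescence ratio 0.5 to 1.5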;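 further: 0% = enzyme with DMSO and 100% = no enzyme wells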
#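 material = recombinant human SENP1 catalytic domain, His6-tagged | quantity = 20 pM enzyme | reagent = 25 nM SUMO1 FRET substrate | compound dosing = 10 µM single point, 0.5% DMSO | timing = 50 min enzyme reaction, room temperature, light-protected | detection = FRET, CFP and YFP emission | control set = no-enzyme low, enzyme-DMSO high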
# CendR NRP1 mod: modulators of CendR peptide binding to NRP-1, primary screen, biochemical, fluorescence polarization, uHTS; Neuropilin-1 (Homo sapiens), O14786; FAM-RPARPAR peptide binding to NRP-1; inhibition, % at 25 µM; 360,000 tested, 0.85% active; AID 602438, 2012;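 active means inhibition or corrected inhibition above about 18%, plus a signal ratio from 0.5 to 1.5, limit read from the data, passing the limit was not always enough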
# SENP8 block-2: SENP8 protease inhibitors, primary screen, biochemical, luminescence | inhibition, % at 10 µM | Sentrin-specific protease 8 (Homo sapiens), Q96LD8 | purified SENP8, Z-RLRGG-aminoluciferin cleavage | 330,000 tested, 1.2% active; in the data active means inhibition above about 50%
# SENP6 inh: SENP6 protease inhibitors, primary screen, biochemical, luminescence, uHTS | Sentrin-specific protease 6 (Homo sapiens), Q9GZR1 | Recombinant SENP6 catalytic domain, aminoluciferin luminescence | inhibition, % at 10 µM | 330,000 tested, 1.8% active | AID 2599, 2010;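 active means inhibition above about 50% at the single tested dose, limit read from the data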;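 further: plate controls were DMSO wells with enzyme for no effect and DMSO wells lacking enzyme for full effect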
# SENP8 confirm: SENP8 protease inhibitors, retest, confirmation, biochemical, luminescence, single concentration; shares compounds with SENP7 block; Recombinant SENP8, Z-RLRGG-aminoluciferin luminescence, 60 min; inhibition, % at 12.5 µM; 6,200 tested, 40% active; AID 488912, 2010;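 active means mean inhibition across replicates above about 50%, limit read from the data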
# SENP6 confirm: SENP6 protease inhibitors, confirmation, biochemical, luminescence, single concentration. shares compounds with SENP7 block. recombinant SENP6, Z-RLRGG-aminoluciferin luminescence. inhibition, % at 12.5 µM. AID 488915, 2010. 6,200 tested, 58% active
# SENP7 confirm: SENP7 protease inhibitors, retest, confirmation, biochemical, luminescence, single concentration; shares compounds with SENP7 block; inhibition, % at 12.5 µM; recombinant SENP7, Z-RLRGG-aminoluciferin luminescence, 40 min; 6,200 tested, 69% active
# Casp3 SENP sel: caspase-3 protease inhibitors, confirmation, selectivity assay for SENP inhibitor project, biochemical, single concentration. shares compounds with SENP7 block. purified caspase-3, Z-DEVD-aminoluciferin luminescence, 60 min. inhibition, % at 12.5 µM. 6,200 tested, 60% active. AID 488918, 2010;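 active means mean inhibition above about 50%, limit read from the data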;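 further: plate controls were enzyme with DMSO for no effect and wells without caspase-3 for full effect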
# SENP luc ctr: counter-screen for SENP inhibitors: luminescence interference; 6,200 tested, 39% active; shares compounds with SENP7 block; inhibition, % at 12.5 µM; Pre-incubated SENP8/Z-RLRGG-aminoluciferin, luciferase luminescence interference; AID 488919;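 active means mean inhibition above about 50% when retested at one dose, limit read from the data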;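 further: plate controls were DMSO wells with completed reaction for no effect and substrate without enzyme for full effect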
# Numbers without * were called inactive; i = inactive; . = no result shown. Rows were chosen to be rich in hits. Some 3.3% of all compounds tested hit in one or more screens of this group.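 How the source made its calls, unless noted: active means mean inhibition above about 50% in the one-dose retest (limit read from the data); inactive means the rest.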
SMILES,SENP7 block,SENP8 block-1,SENP1 inh,CendR NRP1 mod,SENP8 block-2,SENP6 inh,SENP8 confirm,SENP6 confirm,SENP7 confirm,Casp3 SENP sel,SENP luc ctr
Cc1ccsc1C=C1C(=O)c2ccccc2C1=O,69*,31,3,-2,44,11,74*,66*,79*,69*,37
CC(C)(C)S(=O)N1Cc2cn(Cc3ccccc3)c(=O)cc2[C@@H]1CCO (some centres not stated),.,-38,-1,0,.,.,.,.,.,.,.
O=C(Nc1cccnc1)c1cc(-c2ccc(Cl)cc2Cl)on1,64*,2,-1,5,-4,15,18,20,17,18,8
O=C(O)c1cc(N/N=C/c2ccc3c(c2)OCO3)ccc1Cl,7,-73,-2,-1,69*,66*,3,81*,95*,63*,83*
O=C(Nc1ccc(N2CCOCC2)cc1)c1ccc(Br)o1,50,4,1,-1,33,45,.,.,.,.,.
COc1ccc(Br)cc1/C=N/Nc1cccc(C(=O)O)c1,8,-40,-14,-5,-5,5,.,.,.,.,.
COc1ccc(-c2cc(C(=O)Nc3cccc(C(C)=O)c3)no2)cc1,-7,14,1,2,-3,0,.,.,.,.,.
CCOC(=O)CNC(=O)CSc1nnc(NC(=O)c2ccc3c(c2)OCO3)s1,79*,-54,1,13,54*,54*,5,6,19,50,4
COc1ccc(-c2cc(C(=O)Nc3cccc(Cl)c3)no2)cc1,78*,8,0,0,18,15,-21,-12,-4,11,-5
O=C(/C=C/Nc1ccc(F)cc1)c1cccs1,92*,-221,-58,1,89*,93*,89*,98*,102*,96*,67*
COc1ccc(NS(=O)(=O)c2ccc3c(c2)N(C(C)=O)CCS3)cc1,-4,10,3,-7,7,9,.,.,.,.,.
CC(C)(C)NC(=O)C1(C)CCC(=O)N1C1CCN(Cc2ccccc2)CC1 (configuration not stated),.,9,1,1,.,.,.,.,.,.,.
COc1cccc(/C=C/C(=O)Nc2ccc3c(c2)OCCO3)c1OC,76*,6,2,7,62*,33,79*,77*,91*,71*,79*
CSCCNC(=O)C1(C)CCN1C(=O)C/C=C/c1ccccc1 (configuration not stated),.,32,-1,18,.,.,.,.,.,.,.
O=C(C(=O)N1CCN(c2ccncc2)CC1)c1cccc(Br)c1,.,26,2,18,.,.,.,.,.,.,.
CCN(CC(=O)Nc1ccc2c(c1)OCCO2)C(=O)CCc1ccccc1Cl,-6,14,-1,-2,5,1,.,.,.,.,.
Cc1cccnc1Nc1nc(-c2ccc(O)c(O)c2)cs1,66*,11,3,4,92*,92*,89*,89*,96*,45,86*
COc1ccc(C2=Nc3ccccc3OC2)cc1,56*,i,0,-15,35,71*,98*,99*,102*,95*,90*
CN(C)S(=O)(=O)c1cccc(C(=O)N=C2N=C3C=CC(Cl)=CN3Cc3ccccc32)c1,89*,11,2,-4,69*,91*,12,15,42,67*,20
CC(C)c1ccc2oc3nc(N)c(C(=O)O)cc3c(=O)c2c1,101*,.,.,.,96*,97*,98*,99*,102*,97*,91*
Cc1nc(NC(=O)c2ccccc2)sc1-c1csc(N)n1,68*,-24,-2,-2,30,0,57*,53*,77*,65*,61*
O=C(Nc1nc2cc3c(cc2s1)OCCO3)C1CCCCC1,19,8,0,8,-3,27,.,.,.,.,.
CC(C)C[C@H]1CN(CCCC[C@H]2CNC(=O)C(=O)N2CCC2CCCCC2)C(=O)C(=O)N1CC1CCCCC1,.,14,0,-6,.,.,.,.,.,.,.
N#CCCCC#Cc1ccc2c(c1)COc1c3ccccc3nn1-2,89*,13,1,6,90*,93*,51*,96*,66*,68*,13
Nc1[nH]nc2c1NN(c1ccc(Cl)cc1Cl)N2,39,15,1,5,37,65*,-3,-5,-6,-3,0
SMILES,SENP7 block,SENP8 block-1,SENP1 inh,CendR NRP1 mod,SENP8 block-2,SENP6 inh,SENP8 confirm,SENP6 confirm,SENP7 confirm,Casp3 SENP sel,SENP luc ctr
COc1cccc(Nc2nc3ccc(OC)cc3s2)c1,43,7,-1,-4,22,3,.,.,.,.,.
COC(=O)c1ccc(OC(=O)/C=C/c2ccco2)cc1,77*,15,3,0,78*,83*,84*,86*,73*,74*,45
Fc1ccccc1COc1ccc(-c2nnn(Cc3ccccc3F)n2)cc1,-2,18,1,-1,-4,-8,.,.,.,.,.
Brc1ccc(/C=N/Nc2ccccc2)cc1,5,5,-1,1,-16,17,.,.,.,.,.
Oc1[nH]c2ccccc2c1N=Nc1nncc2ccccc12,74*,-35,0,-15,42,72*,49,48,72*,76*,58*
COc1cccc(S(=O)(=O)Nc2ccc3c(c2)[C@H]2C[C@H](CC(=O)N[C@@H](C)c4ccccc4)O[C@H](CO)[C@H]2O3)c1,.,-36,0,10,.,.,.,.,.,.,.
Cc1noc(C)c1COc1cccc(C(=O)Nc2ccc(OCc3ccccc3)cc2)c1,34,26,0,3,16,57*,9,7,4,4,-6
CCOC(=O)c1c(N)n(CCOC(=O)c2cccs2)c2nc3ccccc3nc12,47,-282,-123,15,43,84*,8,6,10,4,0

# Assay outcomes: PubChem, Sanford-Burnham Center for Chemical Genomics
